# This is a sample that favours compounds with a hit; in the whole collection about 2.3% have one here.
# MsrA inh = bovine MsrA enzyme inhibitors, primary screen, biochemical, absorbance, HTS. 360,000 compounds, 0.75% hits. Methionine sulfoxide reductase A (Bos taurus). AID 651718, 2012. inhibition, % at 15.5 µM. purified bovine MsrA, absorbance read-out; in the data active means inhibition above about 4.5%;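 further: 0% = vehicle wells with enzyme and 100% = reference inhibitor wells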
# MC4R ag barr = MC4R agonists recruiting beta-arrestin, primary screen, cell-based, luminescence, agonist arm of biased-ligand search | Melanocortin receptor 4 (Homo sapiens), P32245 | U2OS MC4R beta-arrestin complementation; percent of melanotan II response, DMSO zero | AID 540308, 2011 | 360,000 compounds, 0.98% hits | activation, % at 8.9 µM;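 active means activation above a per-plate cutoff, the mean activation of sample wells on that plate plus 3 SD, cut at about 8% in these data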
# Target sequence (P32245 whole entry, looked up): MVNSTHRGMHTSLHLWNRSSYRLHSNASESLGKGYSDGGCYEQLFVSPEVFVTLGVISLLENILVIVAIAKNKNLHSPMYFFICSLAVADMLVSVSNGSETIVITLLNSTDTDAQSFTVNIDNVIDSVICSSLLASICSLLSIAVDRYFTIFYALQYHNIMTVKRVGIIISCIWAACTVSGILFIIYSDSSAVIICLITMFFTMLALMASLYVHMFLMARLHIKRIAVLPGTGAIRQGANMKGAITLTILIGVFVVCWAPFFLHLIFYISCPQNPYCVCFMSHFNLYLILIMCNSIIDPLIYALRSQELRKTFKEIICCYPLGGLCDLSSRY
# MC4R antag cAMP = MC4R antagonists of cAMP signaling, primary screen, cell-based, TR-FRET, antagonist arm of biased-ligand search. inhibition, % at 6.5 µM. 360,000 compounds, 0.48% hits. AID 540295, 2011. MC4R-expressing cells, MTII-stimulated cAMP, LANCE TR-FRET;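 active means inhibition above its plate's cutoff, the mean of tested wells on that plate plus 3 SD, cut at about 29% in these data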;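 further: 0% = Melanotan II alone and 100% = Melanotan II plus saturating MCL0020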
#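 System – human MC4R-expressing U2OS cells · Also added – Melanotan II · Dosing – one concentration, 6.5 µM nominal · Timing – 30-min compound, 1-h challenge, 1-h detection, room temperature · Measured by – Eu-cAMP/anti-cAMP TR-FRET, emission 671 nm · Replicates – singlicate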
# MsrA act = bovine MsrA enzyme activators, primary screen, biochemical, absorbance, HTS; Methionine sulfoxide reductase A (Bos taurus); purified bovine MsrA, absorbance read-out; activation, % at 10.6 µM; 360,000 compounds, 0.3% hits; AID 602163, 2012; in the data active means activation above about 7.5%;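 further: 0% = vehicle and 100% = reference activator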
# MC4R barr conf = MC4R beta-arrestin agonists, retest, confirmation, cell-based, luminescence, U2OS; shares compounds with MC4R ag barr; U2OS MC4R beta-arrestin recruitment; scaled DMSO 0%, Melanotan II 100%; activation, % at 8.9 µM; 2,400 compounds, 31% hits; AID 602192, 2012;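 active means mean activation across replicates above the hit cutoff set in the earlier primary screen, cut at about 8% in these data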
# MOR-DOR barr ag = agonists of MOR-DOR heterodimerization, counter-screen for MC4R biased agonist project, cell-based, luminescence | shares compounds with MC4R ag barr | activation, % at 9.2 µM | U2OS PathHunter beta-arrestin, beta-gal luminescence; percent of deltorphin B response, DMSO zero | 2,400 compounds, 5.8% hits;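 active means mean activation across replicates exceeds the hit threshold derived in the earlier primary screen, cut at about 18% in these data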;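 further: 100% = deltorphin B at 0.9 µM final and 0% = DMSO alone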
# Numbers without * were called inactive; . = no result given.
SMILES,MsrA inh,MC4R ag barr,MC4R antag cAMP,MsrA act,MC4R barr conf,MOR-DOR barr ag
CCOCC(=O)Nc1c(C(=O)Nc2ccc(OC)cc2OC)oc2ccccc12,-0.7,12.8*,3.4,0.7,9.9*,6.2
COc1ccc(NC(=O)c2ccc3c(SCC(=O)O)c4c(nc3c2)CCCC4)c(OC)c1,1.8,-3.9,-2.6,-4.9,.,.
CCOc1ccc(NC(=O)c2cc3cc4ccc(OC)cc4nc3o2)cc1,-1.0,-0.4,4.3,-2.0,.,.
Cc1cc(F)ccc1NCC(=O)Nc1ccc(Br)cc1C,-0.4,4.0,5.9,-12.1,.,.
N#Cc1ccccc1OCCn1cncn1,-0.6,-0.8,6.1,-4.3,.,.
COc1ccc(NC(=O)/C(C#N)=C\c2ccc(N3CCOCC3)o2)cc1,3.2,-1.2,-4.9,-1.0,.,.
CCC(=O)Nc1sc(C(=O)Nc2ccccc2OC)c(C)c1C(=O)OC,-2.5,10.8*,4.8,-5.3,2.5,3.3
Nc1c(C(=O)Nc2ccc(S(=O)(=O)N3CCCC3)cc2)sc2nc3ccc(OC(F)(F)F)cc3cc12,.,14.3*,16.4,-2.6,12.5*,14.0
CC(=O)c1ccc(N2CCN(S(=O)(=O)c3cc4c(cc3C)NC(=O)CO4)CC2)cc1,2.5,15.8*,6.8,-7.2,0.8,1.8
O=C(/C=C/c1cc([N+](=O)[O-])ccc1OC(F)F)Nc1cccc(OC(F)F)c1,-0.8,20.2*,-4.1,-9.2,1.1,6.7
O=C1CC(C(=O)Nc2ccc(Cl)c(Cl)c2)S/C(=N\N=C\c2ccco2)N1 (stereo not drawn),0.5,-0.2,9.0,-3.1,.,.
COCCn1c(C)cc(/C=C2\NC(=S)N(C)C2=O)c1C,0.9,-1.4,-4.2,-7.0,.,.
C=CCCN(C1CCCC1)S(=O)(=O)c1ccccc1Br,1.8,-0.4,21.0,0.7,.,.
CC(=O)Nc1cc(-c2ccc(N(C)C)cc2)cn2c(-c3ccc(F)c(Cl)c3)cnc12,-0.3,70.7*,2.2,-4.3,200.3*,10.2
Cc1cc(/C=C(\C#N)C(=O)NC2CC2)c(C)[nH]1,2.3,1.2,14.7,-5.2,.,.
N#Cc1cc(-c2ccc(Cl)cc2)cnc1Sc1ccc(F)cc1,-0.1,18.5*,1.1,-3.1,5.2,4.6
COc1ccc(C2Nc3ccccc3C(=O)N2c2ccccc2)cc1CSc1ccccn1 (stereo not drawn),2.1,-1.2,17.6,-11.8,.,.
CC(/C=C/C=C/c1ccccc1)=N/NC(=O)CNc1ccccc1C,0.4,13.7*,-13.9,-2.5,29.1*,9.7
COc1ccc(C(=O)N2CCN(CCCc3ccccc3)CC2)cc1OC,-0.8,0.1,8.8,-3.0,.,.
CCCOC(=O)c1ccc(NC(=O)c2cc(Cl)ccc2OC)cc1,0.3,-1.3,2.4,-1.8,.,.
O=C(Nc1ccc2oc(-c3cccc(F)c3)nc2c1)c1ccccc1F,-0.1,26.6*,7.2,-2.7,16.0*,4.3
Cc1cc2oc(C(=O)Nc3nonc3C)c(C)c2cc1C,0.1,13.9*,17.5,-1.8,-1.5,5.0
COc1cc2nc(N(CCCN(C)C)C(=O)c3ccc(S(=O)(=O)N4CCc5ccccc5C4)cc3)sc2cc1OC,0.3,-2.2,-3.0,-2.0,.,.
O=C(Nc1ccccc1F)c1coc(=O)c(Br)c1,3.2,1.4,1.9,-7.0,.,.
Cc1ccc(NC(=O)c2cc(-c3ccco3)on2)cc1C,-0.6,0.3,13.3,-0.1,.,.
SMILES,MsrA inh,MC4R ag barr,MC4R antag cAMP,MsrA act,MC4R barr conf,MOR-DOR barr ag
O=C1COc2ccc(C(=O)COC(=O)CCSc3ccc(Cl)cc3)cc2N1,2.6,18.7*,6.2,-3.0,4.1,8.2
COc1ccc(C(C[N+](=O)[O-])C2(c3ccc(OC)c(OC)c3)C(=O)c3ccccc3C2=O)cc1 (stereo not drawn),.,-0.2,-8.1,-13.9,.,.
CC(=O)c1nn(-c2cccc(Br)c2)cc1C(=O)c1ccc(Cl)cc1,-0.9,32.2*,-5.4,-9.4,12.5*,5.7
O=C(Nc1ccccc1)c1cc2ccccc2c(=O)s1,0.3,12.9*,-4.1,-12.8,-0.4,4.7
CCOc1ccccc1NC(=O)N1CCCC1C(=O)NCc1ccco1 (stereo not drawn),-0.4,-0.8,-6.0,-8.9,.,.
Cc1ccc(NC(=O)COc2coc(CN3CCc4ccccc43)cc2=O)cc1Cl,-0.8,12.4*,7.6,0.9,4.9,25.0*
FC(F)(F)c1nc2ccccc2nc1N/N=C\c1ccccc1,4.1,2.2,19.1,-1.6,.,.
CCOc1ccc(NC(=O)[C@@H](NC(=O)OCc2ccccc2)[C@@H](C)CC)cc1,-1.5,-1.3,2.2,-3.7,.,.
NC(=O)c1cc([N+](=O)[O-])ccc1NCCN1C(=O)c2ccc(C(=O)O)cc2C1=O,0.9,2.7,-7.2,-17.0,.,.
Cc1cccc2sc(N(CCCN(C)C)C(=O)c3ccc(Cl)s3)nc12,-0.3,10.5*,-0.1,0.6,4.3,6.1
Cc1ccc(C)n1NC(=O)c1ccc(O)cc1,0.0,-0.4,4.6,-2.0,.,.
COc1ccc(-n2nc(C(=O)NCC(=O)Nc3ccccn3)c3ccccc3c2=O)cc1Cl,-1.4,15.3*,-3.0,-1.8,24.3*,8.6
Cn1cccc1/C=N/n1c(-c2ccc(Cl)cc2Cl)n[nH]c1=S,-0.4,2.1,7.8,0.6,.,.
Cn1cccc1/C=N\NC(=O)Cc1ccc(Br)c2ccccc12,2.7,17.4*,-1.4,-13.7,1.1,6.3
Cc1ccc(C2=N/C(=C\c3ccc(F)cc3)C(=O)N2)cc1,-0.4,22.1*,-0.2,0.5,3.0,1.8
COc1ccc(-c2cnc3c(NC(C)=O)cc(-c4ccc(C(=O)N5CCOCC5)cc4)cn23)cc1OC,-0.1,11.2*,3.0,-1.9,9.4*,2.9
COc1cc(OC)nc(Nc2nc(C(N)Cc3ccc(C(F)(F)F)cc3)cs2)n1 (stereo not drawn),-1.1,29.2*,9.2,-9.4,7.5,13.0
CCn1c(/N=C/c2ccc(OC)cc2O)nc2ccccc21,-1.1,-1.6,-0.3,-4.4,.,.
COc1ccc(C(=O)c2ccccc2)cc1Br,0.4,-2.1,1.5,-2.2,.,.
O=C(Nc1ccc2ccccc2c1)c1ccc(Cl)cc1Cl,0.1,12.2*,15.7,-1.9,2.3,5.2
CCCCOc1ccc(/C=N/NC(=S)Nc2cc(C)ccc2C)cc1,0.0,11.7*,0.7,-11.5,5.1,3.8

# Bioassay records as filed in PubChem.
